Results collected from several papers.
Compare with care: the assays were run in different laboratories.
Cell line: HepG2
Effect on: cell growth or viability

SMILES	technique	time	CC50 [µM]
Cc1ccc(Nc2ncnc3ccc(-c4cccc(N5CCOCC5)c4)cc23)cc1	MTT	48 h	19
N=C(CC(O)c1nc2ccccc2c2ccccc12)Nc1ccc(F)cc1 (centres unmarked)	neutral red	24 h	48.5
O=[N+]([O-])c1ccc(Nc2ncnc3ccc(-c4cccc(N5CCOCC5)c4)cc23)cc1C(F)(F)F	MTT	48 h	> 40
O=C1c2ccccc2C(=O)c2c(NCCc3ccc(O)cc3)ccc(NCCc3ccc(O)cc3)c21	ATP luminescence	72 h	16.1
N=C(CC(O)c1cc2cccnc2c2cccnc12)Nc1ccc(F)cc1 (centres unmarked)	neutral red	24 h	265
O=C(Nc1ccncc1)c1cc([N+](=O)[O-])ccc1Cl	ATP luminescence	72 h	18.1
CN(CC(=O)Nc1ccc(N(C)c2ccc(Cl)c(Cl)c2)cc1)c1ccccc1N1CCCC1=O	ATP luminescence	48 h	> 40
C[n+]1cc2c3c(ccc2c2ccc4cc5c(cc4c21)OCO5)OCO3	ATP luminescence	72 h	9.44
CC(C)N(c1ccc(NC(=O)CN(C)c2ccccc2N2CCCC2=O)cc1)c1ccc(Cl)c(F)c1	ATP luminescence	48 h	> 40
CN1CCN(c2cccc(-c3ccc4ncnc(Nc5ccc(Cl)c(Cl)c5)c4c3)c2)CC1	MTT	48 h	14
Cc1ccc(Oc2ccc(NC(=O)CNc3ccccc3N3CCCCC3=O)cc2)cc1	ATP luminescence	48 h	15
c1cc(-c2ccc3ncnc(NC4CCOCC4)c3c2)cc(N2CCOCC2)c1	MTT	48 h	26
CC(C)N(c1ccc(C#N)cc1)c1ccc(NC(=O)CN(C)c2ccccc2N2CCCC2=O)cn1	ATP luminescence	48 h	> 40
CN1CCN(c2cccc(-c3ccc4ncnc(Nc5ccc(Cl)c(C(F)(F)F)c5)c4c3)c2)CC1	MTT	48 h	15
CC(C)N(c1ccc(Cl)c(F)c1)c1ccc(NC(=O)CN(C)c2ccccc2N2CCCC2=O)c(F)c1	ATP luminescence	48 h	> 40
CC(=O)[C@]1(O)Cc2c(O)c3c(c(O)c2[C@@H](O[C@H]2C[C@H](N)[C@H](O)[C@H](C)O2)C1)C(=O)c1ccccc1C3=O	ATP luminescence	72 h	0.14
N=C(CC(O)c1ccnc2c1ccc1ccccc12)Nc1ccc(F)cc1 (centres unmarked)	neutral red		33.3
